NR3A LBD binder: NR3A (human) ligand-binding domain modulation; NR3A LBD differential scanning fluorimetry, Tm shift; 0% = protein alone, 100% = glycine-bound protein; Tm shift relative to glycine control, % at 25 µM; actives 2.5% (n = 340,000); AID 1259313;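 active means melting temperature shift of at least 10% of the positive control shift, at one fixed dose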
CHOP inhibitor: CHOP inhibition in unfolded protein response; inhibition, % at 10 µM; actives 3.8% (n = 220,000); AID 2732; CHO-K1 CHOP-promoter luciferase, tunicamycin-induced, 15-18 h;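 active means compounds that reduced the stress-induced luciferase reporter signal by more than about 70% of percent inhibition, limit read from the data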;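 further: 0% = tunicamycin plus vehicle and 100% = wells without tunicamycin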
MPTP inh: blocks calcium-induced mitochondrial swelling | AID 602449 | actives 1.4% (n = 360,000) | inhibition, % at 10 µM | isolated mouse mitochondria, Ca2+ swelling absorbance, 30 min;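 active means inhibition of 50% or more, scaled per plate between neutral and stimulator controls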;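 further: 0% = DMSO wells given calcium and 100% = 1 mM EGTA wells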
WT yeast gro inh: growth inhibition of WT yeast, mitochondrial fusion screen; mitochondrial fusion phenotypic screen, WT strain; inhibition, % at 10 µM; actives 2.1% (n = 190,000); AID 1362; in the data active means inhibition above about 58%; tested in S. cerevisiae
TbMetRS inhib: blocks T. brucei methionyl-tRNA synthetase activity | purified T. brucei MetRS, ATP depletion, Kinase-Glo luminescence | inhibition, % at 11.9 µM | actives 0.4% (n = 360,000) | AID 624268;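 active means inhibition above a per-plate cutoff of the control wells' mean inhibition plus 3 SD, cut at about 5.5% in these data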;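 further: 0% = DMSO wells median and 100% = median of wells with control inhibitor compound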
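System: purified T. brucei MetRS enzyme / Detection: Kinase-Glo luciferase luminescence reporting remaining unconsumed ATP / Medium: HEPES buffer with MgCl2, KCl, DTT, spermine, BSA, pyrophosphatase / Replication: singlicate, one well per compound / Evaluation: percent inhibition relative to median high and low control wells / Schedule: 2 h aminoacylation at 25 °C after 15 min preincubation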
EBV gp42 block: inhibitors of Epstein-Barr virus glycoprotein 42; inhibition, % (tested at 21.74 µM); Fluorescence polarization binding assay, mP read-out; actives 0.42% (n = 220,000); in the data active means inhibition above about 50%
Target sequence (Q1HVG2 whole entry, looked up): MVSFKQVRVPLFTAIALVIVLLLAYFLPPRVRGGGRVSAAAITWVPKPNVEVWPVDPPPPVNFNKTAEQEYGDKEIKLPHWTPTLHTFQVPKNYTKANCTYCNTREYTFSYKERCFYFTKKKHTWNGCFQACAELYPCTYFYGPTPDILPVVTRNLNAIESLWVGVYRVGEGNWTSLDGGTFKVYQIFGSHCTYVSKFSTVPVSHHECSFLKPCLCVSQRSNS
CHOP confirm: confirmation of CHOP induction inhibitors | shares compounds with CHOP inhibitor | CHO-CHOP promoter luciferase reporter, tunicamycin-induced, luminescence | inhibition, % at 10 µM | actives 45% (n = 2,100);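 active means mean of three repeat readings of reporter signal inhibition above a set limit, cut at about 70% in these data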;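 further: 0% = tunicamycin plus vehicle and 100% = wells lacking tunicamycin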
* = called active by the depositor; . = no result given. This is a sample that favours compounds with a hit; in the whole collection about 6.4% have one here.

SMILES | NR3A LBD binder | CHOP inhibitor | MPTP inh | WT yeast gro inh | TbMetRS inhib | EBV gp42 block | CHOP confirm
Cc1ccc(NC(=O)CCl)cc1S(=O)(=O)N1CCCCCC1 | 1 | 108* | -2 | -12 | -1 | 1 | 134*
Cc1ccc(-c2cc(-c3ccccc3)nc(N/N=C/c3cccnc3)n2)cc1 | -6 | . | 2 | . | -1 | . | .
Cc1ccccc1NC(=O)/C=C/c1ccc([N+](=O)[O-])s1 | 0 | 102* | 8 | -6 | 0 | 3 | 79*
C=CCOC(=O)C1=C(C)NC(SCC(=O)Nc2nccs2)=C(C#N)C1c1ccc(Cl)cc1 (stereo not given) | -11 | 106* | 0 | 15 | -1 | 11 | 132*
O=C1N=C2N(CCN3CCCCC3)c3ccccc3N2/C1=C\c1ccc([N+](=O)[O-])o1 | . | 107* | . | 3 | . | -79 | -27
C=C(C)C1Cc2c(C)nn(-c3cccc4ccccc34)c2C1 (stereo not given) | 1 | 101* | 1 | 86* | 0 | -16 | 31
COc1ccccc1Nc1nnc(SCC(=O)NC(=O)Nc2ccc3c(c2)OCCO3)s1 | -6 | 104* | 4 | -11 | 0 | -19 | 18
CCOc1ccc(/C=N/NC(=O)c2cc(-c3ccco3)nc3ccccc23)cc1 | -11 | 104* | -1 | 5 | -1 | 2 | 95*
COc1ccc(NC(=O)C2CC(=O)n3c(nc4ccccc43)N2)cc1 (stereo not given) | 1 | 0 | 0 | . | 0 | -1 | .
O=C(Cc1cccc2ccccc12)N/N=C/c1ccc2cccc(O)c2n1 | 2 | -6 | 8 | . | 0 | -12 | .
COc1ccc(/C=c2\sc3nc(-c4ccccc4OC)nn3c2=O)c(OC)c1 | 3 | 102* | 1 | -10 | -1 | 16 | 21
CCc1ccc(-c2ccc3nnc(SCC(N)=O)n3n2)cc1 | 2 | . | 1 | . | 0 | . | .
O=C(NC(c1ccccc1)c1cc(Cl)c2cccnc2c1O)c1cccnc1 (stereo not given) | . | 104* | . | -12 | . | -17 | 104*
O=C(O)c1ccccc1C(=O)Nc1ccc(Br)c(C(F)(F)F)c1 | 2 | -1 | 6 | . | -1 | -2 | .
COc1ccc(C(=O)O)cc1NS(=O)(=O)c1cccc2nsnc12 | 0 | -4 | 1 | 10 | -1 | 3 | .
CCOc1cc(S(=O)(=O)Nc2cc(C)cc(C)c2)ccc1Cl | 11* | 106* | 3 | 29 | -1 | 5 | 117*
CC(C)(C)OC(=O)N[C@@H](Cc1ccccc1)c1nnc(SCC(N)=O)o1 | -1 | 9 | 2 | . | 0 | -5 | .
O=C(NCc1ccccc1)c1cc(C2CCCN(C(=O)C3CC3)C2)on1 (stereo not given) | . | . | 0 | . | 0 | . | .
O=C(N/N=C/c1cccc(F)c1)c1c(O)c2ccccc2[nH]c1=O | 2 | 104* | 3 | 16 | 0 | 3 | 93*
O=C(Nc1ccc(F)cc1)Nc1nnc(-c2ccco2)s1 | -3 | 96* | 0 | -5 | 2 | -8 | 12
CCCOc1c(Cl)cc(/C=N/O)cc1OCC | -1 | 102* | 2 | 4 | -2 | 1 | -21
O=C(CCl)c1ccc2c(c1)CCN2C(=O)C1CCCCC1 | 0 | 109* | -4 | 11 | 0 | -22 | 19
O=C(c1ccc2c(c1)OCO2)C1CCCN(Cc2ccc3nsnc3c2)C1 (stereo not given) | -2 | 33 | -1 | 6 | 1 | -14 | .
CCOc1ccc(/C=C2\SC(=O)N(c3ccc(O)cc3)C2=O)cc1OC | -4 | 105* | . | . | . | -4 | 15
O=C(NCc1ccncc1)c1cncc(Br)c1 | 0 | 38 | -2 | -4 | -1 | -7 | .
SMILES | NR3A LBD binder | CHOP inhibitor | MPTP inh | WT yeast gro inh | TbMetRS inhib | EBV gp42 block | CHOP confirm
CC(=O)Nc1cccc(-c2nc3ccccc3[nH]2)c1 | -15 | 7 | 0 | 4 | 0 | -3 | .
NS(=O)(=O)c1ccc(CCNC(=O)/C=C/c2ccc([N+](=O)[O-])cc2)cc1 | -1 | 8 | 0 | 10 | -1 | 10 | .
Cc1ccc(C(C)C)c(OCC(=O)NN=C(CCl)CCl)c1 | . | 106* | . | . | . | -38 | 8
Cc1nnc(NN)n(N)c1=O | -1 | 4 | 2 | . | 0 | -2 | .
Cc1cc(C)c(C#N)c(SCC(=O)c2cc(C)n(CCc3ccccc3)c2C)n1 | -1 | 14 | 1 | -8 | -1 | -37 | .
Cn1c(SCCC#N)nnc1-c1ccc(F)cc1 | . | 15 | 2 | -10 | 0 | -1 | .
COc1ccc(CC(=O)NNC2=Nc3cccc4cccc2c34)cc1 | 5 | 100* | 7 | . | 0 | -15 | -60
CN(C)c1ccc(-c2nc3ccccn3c2/N=C/c2ccc(Br)cc2)cc1 | 24* | 98* | 6 | 35 | 0 | 7 | 75*
CCC(C)NC(=O)c1cn(-c2cccc(C)n2)cn1 (stereo not given) | -1 | -14 | -1 | -3 | -1 | -2 | .
O=c1c2cc(N3CCOCC3)ccc2[nH]c(=S)n1Cc1ccco1 | -4 | -58 | 2 | 18 | 0 | -8 | .
Nc1cc(N)c(OCC(F)(F)F)cc1OCC(F)(F)F | -2 | 102* | 0 | 9 | 0 | 7 | 0
O=C1CC(c2ccccc2Cl)CC(O)=C1C=Nc1ccccc1 (stereo not given) | 1 | 103* | 11 | -16 | 0 | -2 | 104*
O=C(NC1CCCCC1)C(c1ccc(F)cc1)N(Cc1ccccc1)C(=O)CN1C(=O)c2ccccc2S1(=O)=O (stereo not given) | 0 | 109* | 2 | 0 | 0 | -11 | 80*
O=c1c(Br)c(Br)cnn1-c1ccccc1 | 5 | 106* | 0 | 32 | 0 | -2 | 118*
Cc1nc2ncc(Br)cc2[nH]1 | -5 | 33 | -1 | -7 | 0 | -2 | .
CC(C)(O)c1ccc2c(c1)CCC1C(C)(C(=O)O)CCCC21C (stereo not given) | -3 | 1 | 0 | . | -2 | -19 | .
CC/C(=N/Nc1cccc(C)c1)c1cnnc(SC)n1 | 9 | 97* | 8 | 2 | -1 | -11 | -71
C=CCn1c(CCc2cc(C(C)(C)C)c(O)c(C(C)(C)C)c2)n[nH]c1=S | 3 | 101* | 0 | 56 | 0 | 0 | 86*
Nc1c(S(=O)(=O)c2cccc(Cl)c2)c2nc3ccccc3nc2n1/N=C/c1ccc(O)c(O)c1 | . | 107* | . | -4 | . | -5 | 103*
